ARFGAP1 inhibitor – inhibits rat ARF GTPase activating protein 1; AID 651572; inhibition, % at 16.5 µM; hit rate 0.26% among 360,000; Q62848; Arfgap1-stimulated ARF1 GTP hydrolysis, GDP FP detection;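 active = inhibition above a per-plate limit, mean inhibition of low control wells plus 3 SD, cut at about 25% in these data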;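 also: 0% = DMSO wells with enzyme and 100% = wells lacking Arfgap1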
Target sequence (Q62848 1-136 limits assumed): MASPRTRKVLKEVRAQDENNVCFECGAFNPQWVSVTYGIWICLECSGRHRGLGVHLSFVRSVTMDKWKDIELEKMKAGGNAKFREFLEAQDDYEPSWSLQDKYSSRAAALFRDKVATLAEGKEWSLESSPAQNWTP
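system = rat Arfgap1 catalytic domain, aa 1-136 | technique = FP, GDP Alexa 633 tracer displaced from anti-GDP antibody, 620/688 nm | compound = one concentration, 16.5 µM, DMSO 1.26% | medium = HEPES-based buffer, pH 7.5 | timing = compound-enzyme preincubation 20 min, reaction 120 min, detection 60 min, 25 °C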
ASAP1 GAP inh – blocks human ASAP1-stimulated Arf1 GTP hydrolysis; Q9ULH1; GDP FP detection; inhibition, % at 16.5 µM; hit rate 0.19% among 360,000; in the data active = inhibition above about 25%;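 also: 0% = vehicle with enzyme and substrate and 100% = no enzyme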
Target sequence (Q9ULH1 325-724 limits assumed): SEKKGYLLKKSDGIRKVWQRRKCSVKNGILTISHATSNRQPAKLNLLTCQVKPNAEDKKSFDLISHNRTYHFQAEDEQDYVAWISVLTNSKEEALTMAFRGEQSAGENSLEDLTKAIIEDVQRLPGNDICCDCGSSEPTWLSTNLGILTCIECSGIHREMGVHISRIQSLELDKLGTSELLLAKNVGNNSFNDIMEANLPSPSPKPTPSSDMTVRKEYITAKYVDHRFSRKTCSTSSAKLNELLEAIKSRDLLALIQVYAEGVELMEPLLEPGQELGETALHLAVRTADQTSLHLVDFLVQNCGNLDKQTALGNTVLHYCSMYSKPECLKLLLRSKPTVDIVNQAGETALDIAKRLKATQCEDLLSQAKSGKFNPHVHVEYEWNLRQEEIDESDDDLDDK
C2C12 statin – suppression of simvastatin myotoxicity | hit rate 0.78% among 330,000 | AID 602340 | C2C12 myotubes + simvastatin, ATP luminescence, 48 h; scaled: DMSO 0, geranylgeraniol control 100 | rescue of ATP level, % at 7.49 µM;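 active = mean ATP rescue above about 67%, or every replicate alone reaching that limit, limit read from the data, passing the limit was not always enough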;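 also: myotubes were challenged with 10 µM simvastatin during compound exposure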
SUMO Mot1 rescue – blocks SUMOylation pathway, rescuing yeast Mot1-301 growth; AID 2716; growth rescue, % at 18.8 µM; S. cerevisiae Mot1-301 growth rescue, ATP luminescence, 38.5C; percent above DMSO median, 100 means doubled; hit rate 1% among 320,000;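 active = every valid replicate shows activation above 250% relative to neutral control wells; inactive = the rest, any valid replicate at or below 250%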;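 also: OY570 slx delta 5 strain wells were the positive control but not used for scaling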
A3G deaminase – blocks human APOBEC3G single-stranded DNA deamination | Q9HC16 | recombinant A3G, ssDNA deamination FAM/TAMRA fluorescence | inhibition, % at 20 µM | hit rate 0.28% among 330,000 | AID 493012;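 active = inhibition of at least 40% at 20 µM, with no more than 30% in the related APOBEC3A deaminase screen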;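 also: plate controls were DMSO wells with A3G for no effect and wells lacking A3G enzyme for full effect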
APOBEC3A inh – blocks human APOBEC3A ssDNA deamination | AID 493011 | inhibition, % at 20 µM | hit rate 0.41% among 330,000 | recombinant A3A, FAM/TAMRA ssDNA deamination fluorescence;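 active = at least 40% inhibition at 20 µM here, with at most 30% in a related deaminase screen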;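 also: plate controls were A3A with DMSO for no effect and wells lacking A3A enzyme for full effect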
Target sequence (P31941 whole entry, looked up): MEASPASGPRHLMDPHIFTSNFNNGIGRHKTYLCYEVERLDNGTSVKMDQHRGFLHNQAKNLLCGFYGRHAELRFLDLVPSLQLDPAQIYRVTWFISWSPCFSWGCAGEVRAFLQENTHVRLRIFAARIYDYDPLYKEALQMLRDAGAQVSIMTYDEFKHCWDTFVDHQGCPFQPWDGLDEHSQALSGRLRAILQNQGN
Mot1 SUMO dose – yeast SUMO pathway inhibition in dose response. shares compounds with SUMO Mot1 rescue. S. cerevisiae Mot1-301 galactose growth, ATP luminescence, 24 h; -100 = growth of slx-deleted rescue strain. growth activity, percent, % at 42 µM. 2,300 tested, under 10 active. AID 493004;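 active = Signal drops as the depositor expects, and the fitted half-maximal dose is no more than ten times the top valid tested dose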;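 also: more negative values mean stronger growth rescue toward the control strain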
Numbers without * were called inactive; · = not tested or not shown; + = active, no number. Most compounds without a hit are left out; they make up all but 2.1% or so of the library.

SMILES | ARFGAP1 inhibitor | ASAP1 GAP inh | C2C12 statin | SUMO Mot1 rescue | A3G deaminase | APOBEC3A inh | Mot1 SUMO dose
COc1ccc(S(=O)(=O)Nc2ccc3c(c2)CC(=O)N([C@@H](C)CO)C[C@H](C)[C@H](CN(C)Cc2ccc4c(c2)OCO4)O3)cc1 | · | · | 1.6 | · | · | · | ·
N#CC(C#N)=C1C=CC=CN1/C(=C\c1ccccc1Cl)C(=O)c1ccccc1 | 7.0 | 9.1 | · | 600.4* | · | · | -1.7
CC(C)NC(=O)N(C)C[C@@H]1Oc2c(NS(C)(=O)=O)cccc2C(=O)N([C@H](C)CO)C[C@H]1C | · | · | 17.3 | · | · | · | ·
COc1ccc2oc(=O)c(C(=O)NCc3ccco3)cc2c1 | 2.8 | 4.6 | -3.2 | 653.8* | -3.3 | -0.9 | 0.0
CCCNC(=O)C[C@H]1CC[C@H]2[C@@H](COc3ccc(NC(=O)COC)cc3C(=O)N2C)O1 | · | · | -11.9 | · | · | · | ·
Cc1ccc(C(=O)c2cc([N+](=O)[O-])ccc2N2CCCCC2)cc1C | -1.9 | -12.8 | · | 499.7* | -1.6 | -1.2 | -0.1
COCCn1c(C)cc(C(=O)CN2C(=O)NC3(CCCCCCC3)C2=O)c1C | 2.7 | 16.4 | 19.1 | 667.4* | -3.0 | -2.5 | 0.1
CC1(OC(=O)CCc2ccccc2)C(=O)C=C2C=C(c3ccc(C#N)cc3)N(CC3CC3)C=C2C1=O (stereo not given) | -6.2 | 6.9 | 11.4 | 588.6* | -4.2 | -5.5 | 0.2
CCCOc1ccccc1C1NC(=O)NC(C)=C1C(=O)OCc1ccccc1 (stereo not given) | 0.4 | -2.9 | 16.5 | 735.0* | -3.3 | 0.7 | -0.3
CO[C@@H]1CN(C)C(=O)c2cc(NS(=O)(=O)c3ccc(Cl)cc3)ccc2OC[C@@H](C)N(C)C[C@H]1C | · | · | -14.1 | · | · | · | ·
Nc1nc2ccccc2cc1-c1cccs1 | 4.8 | -0.3 | -2.0 | 435.2* | -8.6 | -3.2 | -0.9
CO[C@@H]1CN(C)C(=O)c2cc(NC(=O)NC(C)C)ccc2OC[C@H](C)N(Cc2ccccn2)C[C@@H]1C | · | · | -2.1 | · | · | · | ·
O=C(c1ccc(COc2ccccc2Cl)o1)N1N=C(C(F)F)CC1(O)C(F)F (stereo not given) | -0.6 | 11.4 | · | 438.1* | -3.3 | -0.1 | -0.5
CCOC(=O)CN1NC2(CCC(C(C)(C)C)CC2)NC1=S (stereo not given) | 0.7 | -5.5 | 13.2 | 500.0* | 5.8 | -4.9 | -0.4
CC1(C)CC(=O)C(CC2CCCCC2=O)C(=O)C1 (stereo not given) | 7.5 | -5.6 | 3.1 | 575.4* | -6.5 | -0.4 | 0.3
CCN1[C@@H]2c3ccc(/C=C/c4ccccc4)c(=O)n3C[C@@H]2[C@@H](CO)[C@@H]1C(=O)N(C)C | · | · | 8.6 | · | · | · | ·
Cc1noc(C)c1NC(=O)N(C)C[C@H]1Oc2c(NS(=O)(=O)c3cn(C)cn3)cccc2C(=O)N([C@H](C)CO)C[C@H]1C | · | · | -14.5 | · | · | · | ·
COc1ccc(C2=NN(C(=S)Nc3ccccc3)C(c3ccccc3)C2)cc1 (stereo not given) | 14.5 | -11.9 | · | + | 2.0 | 1.3 | -0.9
C[C@@H]1CCCCO[C@H](CN(C)C(=O)Cc2ccccc2)[C@H](C)CN([C@@H](C)CO)C(=O)c2cc(NS(C)(=O)=O)ccc2O1 | · | · | 1.6 | · | · | · | ·
Cc1nc(SCc2c(F)cccc2Cl)n[nH]1 | 2.1 | 8.8 | -29.0 | -7.7 | -0.7 | 1.6 | ·
O=C(O)c1ccccc1NS(=O)(=O)c1ccc2ccccc2c1 | -0.1 | 17.1 | 3.3 | 60.2 | 12.7 | 6.6 | ·
O=S(=O)(Nc1cccc2cn[nH]c12)c1ccc(F)cc1 | 15.1 | -0.2 | 2.9 | 790.1* | -1.4 | -3.0 | 0.9
CCCSc1nc2c(cnn2-c2ccc(C)c(C)c2)c(=O)[nH]1 | 0.9 | 5.8 | -16.6 | 2.3 | -6.8 | -0.8 | ·
C[C@H](CO)N1C[C@H](C)[C@H](CN(C)C(=O)Cc2ccccc2)OCCCC[C@H](C)Oc2ccc(NC(=O)CCC(F)(F)F)cc2C1=O | · | · | 48.9 | · | · | · | ·
O=C(CSc1cc(Cl)ccc1Cl)NCCCn1ccnc1 | -6.8 | 17.1 | -5.4 | 1.3 | -1.5 | 2.2 | ·
SMILES | ARFGAP1 inhibitor | ASAP1 GAP inh | C2C12 statin | SUMO Mot1 rescue | A3G deaminase | APOBEC3A inh | Mot1 SUMO dose
COc1ccc(C2C(Oc3ccccc3)C(=O)N2c2ccc(C)c(C)c2)cc1OC (stereo not given) | -7.2 | 2.0 | 56.3 | -3.2 | 0.7 | -0.3 | ·
COc1ccccc1CNc1ncnc2nc[nH]c12 | 2.3 | -9.2 | -3.8 | 671.2* | -3.1 | 0.0 | -0.1
O=C(NC1CCCCC1)N(Cc1cc2cc3c(cc2[nH]c1=O)OCCO3)C1CCCCC1 | -12.7 | 5.0 | -0.3 | 828.0* | -7.0 | -5.0 | 0.3
COc1cc2c(cc1OC)C(c1cccs1)N(C(=O)c1cccnc1)CC2 (stereo not given) | -7.0 | 10.3 | -21.0 | 4.3 | -6.8 | -3.2 | ·
COc1ccc(NC(=O)c2ccc3c(=O)n(-c4ccc(OC)cc4OC)c(=S)[nH]c3c2)cc1 | -1.0 | 5.7 | 16.5 | -23.1 | -5.7 | -3.8 | ·
O=C(c1ccc(Br)cc1)C(CN1CCOCC1)c1ccccc1 (stereo not given) | -0.9 | 11.5 | 5.9 | 460.1* | -10.9 | -6.9 | -1.2
Cc1ccc(C(=O)O)cc1N=Cc1cc(Br)cc(Br)c1O | · | · | · | 858.1* | · | · | 0.0
Cc1ccc(C(=O)N/C(=C\c2cccs2)C(=O)NCCc2c[nH]c3ccccc23)cc1 | -12.3 | -5.5 | · | 493.7* | -8.0 | -2.4 | 0.3
Cc1cccc(OCC(O)CN2C(C)(C)CC(O)CC2(C)C)c1 (stereo not given) | -2.3 | -7.2 | -2.3 | 571.0* | -2.3 | 1.8 | 0.3
C[C@@H]1CN([C@H](C)CO)C(=O)CCCn2nncc2CO[C@@H]1CN(C)C(=O)Nc1cccc(Oc2ccccn2)c1 | · | · | -6.8 | · | · | · | ·
N#Cc1cccc(NC(=O)CSc2n[nH]c(=O)[nH]c2=O)c1 | -7.4 | -9.8 | 2.7 | 651.6* | -3.4 | 6.5 | 0.7
COc1ccc(CNC(=O)C[C@H]2C[C@@H]3c4cc(NS(=O)(=O)c5ccc(F)cc5)ccc4O[C@@H]3[C@H](CO)O2)cc1 | · | · | 14.6 | · | · | · | ·
Cc1ccc(-n2c(C)n[nH]c2=S)cc1 | 11.9 | -2.7 | · | -0.1 | · | · | ·
CCC(C)c1ccc(S(=O)(=O)N2CCN(C(=O)COc3ccc4c(C)cc(=O)oc4c3)CC2)cc1 (stereo not given) | 1.3 | -9.0 | 19.4 | 524.1* | -2.8 | 0.5 | 0.2
COc1ccc(C(=O)N/C(=C\c2cc(OC)c(OC)cc2[N+](=O)[O-])C(=O)NCC(=O)O)cc1 | -0.1 | -1.6 | · | 10.9 | -8.0 | 1.6 | ·
O=C(C[n+]1ccc(C(=O)N/N=C/c2ccc(Cl)cc2Cl)cc1)c1ccccc1 | 4.5 | 3.4 | -11.6 | 712.0* | -6.2 | -4.0 | 0.5
O=C(Nc1ccc(F)cc1)N[C@@H]1CC[C@@H](CCn2cc(-c3ccccc3F)nn2)O[C@@H]1CO | · | · | -4.1 | · | · | · | ·
CC(C)NC(=O)N(C)C[C@H]1Oc2cc(C#CC(C)(C)O)ccc2S(=O)(=O)N([C@H](C)CO)C[C@H]1C | · | · | -8.9 | · | · | · | ·
Cc1nc(-c2ccc(Cl)cc2)sc1C1(C)CC(c2c(Cl)cccc2Cl)=NO1 (stereo not given) | 7.4 | -0.3 | -3.2 | 420.8* | -7.4 | -1.0 | 0.2
CO[C@@H]1CN(C)C(=O)c2ccc(NC(=O)C3CCCC3)cc2OC[C@@H](C)N(CCC(F)(F)F)C[C@H]1C | · | · | 2.8 | · | · | · | ·
Cc1cccc2nc(COc3ccc4ccccc4c3Br)cn12 | 7.5 | 21.0 | · | 728.5* | 7.4 | -6.1 | -1.0
O=C(NC1CCCC(C(F)(F)F)C1)c1ccc([N+](=O)[O-])o1 (stereo not given) | 3.9 | 6.0 | 15.2 | 92.1 | -4.0 | -1.0 | ·

Compound activity from PubChem.
